# Source: publication PMC12144996 (Acta Pharmaceutica Sinica. B, 2025)
# Where two headings read alike, the source gives them in different places.
# Columns and labels:
# MHV-A59 [1] = test: Therapeutic treatment from 12 hpi in MHV-A59-infected BALB/c mice; format: in vivo, mouse hepatitis virus; conditions: 5 dpi; for Serum ALT and AST (liver injury markers): 50 mg/kg intragastric twice daily from 12 hpi, vs vehicle; for MHV replication in the lung (qRT-PCR and plaque assay): 500 mg/kg intragastric twice daily from 12 hpi
# In short: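 BALB/c mice were infected intranasally with 4×10^5 PFU MHV-A59. At 5 dpi, lung and liver were assayed by qRT-PCR and L2-cell plaque assay. Orbital blood was clotted at room temperature and the serum run in ALT/AST kits.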
# TGEV = test: Anti-animal coronavirus activity, viral load by qRT-PCR, TGEV in ST cells; format: cell-based, transmissible gastroenteritis virus; conditions: Alphacoronavirus 1, 48 h, read-out: EC50 for TGEV
# In short: (§1)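 Cells seeded in 48-well plates and grown 24 h to about 90% confluence, then washed three times with serum-free medium. Infected at MOI 0.01 for 1 h at 37 °C, then given medium with test compound dilutions or DMSO. After 48 h at 37 °C, cells and supernatants were harvested for viral load by qRT-PCR. EC50 taken from the dose–response curve; mean ± SEM.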
# HCoV-229E = test: microbe, parasite or virus in culture; format: cell-based; conditions: Human coronavirus 229E, Huh-7, read-out: EC50 for HCoV-229E
# MHV-A59 [2] = test: Time-of-addition of ATV006 in MHV-A59-infected cells, viral load; format: cell-based, mouse hepatitis virus; conditions: ATV006 administered 48 h after the viral infection; MOI = 0.0001
# HCoV-OC43 = test: Anti-human coronavirus activity, viral RNA by qRT-PCR, HCoV-OC43 in HCT-8 cells; format: cell-based; conditions: Betacoronavirus 1, OC43, HCT-8, read-out: EC50 for HCoV-OC43
# PEDV = test: Anti-animal coronavirus activity, viral load by qRT-PCR, PEDV in Vero E6 cells; format: cell-based; conditions: Porcine epidemic diarrhea virus, Vero C1008, 48 h, read-out: EC50 for PEDV
# In short: as §1
# MHV-A59 [3] = format: in vivo, mouse hepatitis virus
# HCoV-NL63 = format: cell-based; conditions: Human coronavirus NL63, LLC-MK2, read-out: EC50 for HCoV-NL63
# [4] = rats; cited from earlier work
# MHV-A59 [5] = test: Delayed therapeutic treatment; format: in vivo, mouse hepatitis virus; conditions: 5 dpi; for Viral replication in the lung (qRT-PCR): start 24-96 hpi
# In short: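 BALB/c mice under light isoflurane anaesthesia were infected intranasally with 4×10^5 PFU MHV-A59 in 40 μL DMEM. Test compound was started at delayed times post-infection and given every 12 h. At 5 dpi, lung and liver virus was measured by qRT-PCR and by plaque assay on L2 cells, with methyl cellulose overlay and crystal violet staining. Lungs were scored 0–4 for edema, mononuclear and PMN infiltration and hemorrhage; livers were blindly Ishak-scored. Serum ALT/AST measured by kit.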
# MHV-A59 [6] = test: Prophylactic ATV006 in MHV-A59-infected BALB/c mice, liver; format: in vivo, mouse hepatitis virus
# [7] = cynomolgus monkeys; cited from earlier work
# MHV = test: Anti-animal coronavirus activity, viral load by qRT-PCR, MHV in L2 cells; format: cell-based, mouse hepatitis virus; conditions: Murine coronavirus, 48 h, read-out: EC50 for MHV
# In short: as §1
# MHV-A59 [8] = test: Prophylactic ATV006 in intranasally MHV-A59-infected BALB/c mice, lung; format: in vivo, mouse hepatitis virus; conditions: 3 dpi
# In short: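 BALB/c mice were inoculated intranasally with 4×10^5 PFU MHV-A59 under mild isoflurane anaesthesia. They received vehicle (n = 6) or test compound at 500, 250, 100 or 50 mg/kg intragastric twice daily as prophylaxis (n = 5). Lungs were taken at 3 dpi for qRT-PCR and for plaque assay on L2 cells (methyl cellulose overlay, crystal violet). Lung sections were zinc formalin-fixed, 4 μm, H&E stained.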
# [9] = ATV006 500 mg/kg administered at 24 hpi
# [10] = […], remdesivir 20 mg/kg intraperitoneal once daily
# [11] = […], GS-441524 50 mg/kg oral once daily
compound,measurement,setting,value
CC(C)C(=O)OC[C@H]1O[C@@](C#N)(c2ccc3c(N)ncnn23)[C@H](O)[C@@H]1O [ATV006],Serum ALT and AST (liver injury markers),MHV-A59 [1],significantly reduced the liver injury markers ALT and AST
same,MHV replication in the lung (qRT-PCR and plaque assay),MHV-A59 [1],significantly inhibited MHV replication in the lung
same,MHV replication in the liver (qRT-PCR),MHV-A59 [1]; ATV006 2-50 mg/kg intragastric twice daily from 12 hpi,inhibited MHV replication in a dose-dependent manner
same,Virus titers in the liver (plaque assay),"MHV-A59 [1]; ATV006 at 2, 10, 25, 50 mg/kg twice daily from 12 hpi",below the detection limit of the plaque assay
same,EC50,TGEV,3040 nM
same,EC50,HCoV-229E,1120 nM
same,Inhibition of MHV-A59 viral load,MHV-A59 [2],no inhibitory effect was observed
same,EC50,HCoV-OC43,2900 nM
same,EC50,PEDV,1050 nM
same,Survival,"MHV-A59 [3]; […], ATV006 2 mg/kg intragastric once daily",all died by 10 dpi
same,Mortality and weight loss,"MHV-A59 [3]; […], ATV006 5 to 50 mg/kg intragastric once daily",effectively prevented mortality and weight loss
same,Reduction of viral titers in the liver,"MHV-A59 [3]; mouse, in vivo, 2 mg/kg",approximately sixfold
same,Live virus in the liver (plaque assay),"MHV-A59 [3]; mouse, in vivo, 50 mg/kg",no live virus was found in the liver
same,Reduction of viral titers in the liver,"MHV-A59 [3]; mouse, in vivo, 50 mg/kg","1,000,000 fold"
same,EC50,HCoV-NL63,800 nM
same,Oral bioavailability,[4],high oral bioavailability
same,MHV replication in the liver (qRT-PCR),"MHV-A59 [5]; ATV006 2 mg/kg, delayed treatment",ineffective
same,Liver pathology (Ishak scoring),"MHV-A59 [5]; ATV006 10 mg/kg administered at 24, 48 and 72 hpi","significantly reduced liver piecemeal necrosis, bridging necrosis, circumscribed hepatic necrosis, and portal inflammation"
same,Serum ALT and AST levels,"MHV-A59 [5]; ATV006 10 mg/kg, delayed treatment",alleviated liver injury
same,Virus titers in the liver (plaque assay),MHV-A59 [5]; ATV006 50 mg/kg administered as late as 96 hpi,reduced virus titers to levels undetectable by plaque assay
same,Viral replication in the lung (qRT-PCR),MHV-A59 [5]; ATV006 250 mg/kg every 12 h,significant inhibition of viral replication only when ATV006 treatment (250 mg/kg) began no later than 24 hpi
same,Bleeding in the lungs (hemorrhage score),MHV-A59 [5]; [9],did not improve significantly
same,"Lung pathology: edema, monocyte and neutrophil infiltration",MHV-A59 [5]; [9],reduced pulmonary edema and monocyte and neutrophil infiltration
same,Viral replication in the lung (qRT-PCR),MHV-A59 [5]; ATV006 500 mg/kg every 12 h,effective when started within 48 hpi
same,Infectious viral particles in the lungs (plaque assay),MHV-A59 [5]; ATV006 500 mg/kg initiated within 48 hpi,No infectious viral particles were detected
same,MHV replication in the liver (qRT-PCR),"MHV-A59 [5]; ATV006 10, 25 and 50 mg/kg administered at 24 or 48 hpi",significantly inhibited MHV replication
same,Inflammatory cell infiltration in the liver (histopathology),MHV-A59 [6]; ATV006 50 mg/kg intragastric twice daily,significant reduction in inflammatory cell infiltration
same,Serum ALT and AST (liver injury markers),"MHV-A59 [6]; ATV006 50 mg/kg intragastric twice daily, 3 dpi, vs control",lower in the ATV006-treated group than in the control group
same,Viral titers in the liver (plaque assay),"MHV-A59 [6]; ATV006-treated group, prophylactic, 3 dpi",below the detection limit
same,Expression of inflammatory cytokines in the liver,"MHV-A59 [6]; ATV006 prophylactic, 3 dpi",significant decrease in the expression of various inflammatory cytokines in the liver
same,Oral bioavailability,[7],high oral bioavailability
same,EC50,MHV,265 nM
same,Inflammatory cell infiltration in lung (histopathology),MHV-A59 [8]; ATV006 500 mg/kg intragastric twice daily,vehicle-treated mice had more inflammatory cell infiltration compared to mice treated with ATV006
same,MHV infectious particles in the lung (plaque assay),MHV-A59 [8]; ATV006 50-500 mg/kg intragastric twice daily,dose-dependent decrease in the number of MHV infectious particles
same,"Inflammatory cytokines and chemokines in the lung (Ifnβ, Cxcl10, Il6, Il1β, Ifnγ)",MHV-A59 [8]; ATV006 prophylactic,significantly reduced the production of inflammatory cytokines and chemokines in the lung
"CCC(CC)COC(=O)[C@H](C)N[P@](=O)(OC[C@H]1O[C@@](C#N)(c2ccc3c(N)ncnn23)[C@H](O)[C@@H]1O)Oc1ccccc1 [remdesivir, reference compound]",Body weight compared with ATV006 (50 mg/kg),MHV-A59 [3]; [10],lower than that of mice treated with ATV006
same,Survival,MHV-A59 [3]; [10],prevented MHV-infected mice from dying
"N#C[C@@]1(c2ccc3c(N)ncnn23)O[C@H](CO)[C@@H](O)[C@H]1O [GS-441524, reference compound]",Serum ALT and AST (liver injury markers),MHV-A59 [1],significantly reduced the liver injury markers ALT and AST
same,MHV replication in the lung (qRT-PCR and plaque assay),MHV-A59 [1],only ATV006 significantly inhibited MHV replication in the lung
same,Virus titers in the liver (plaque assay),"MHV-A59 [1]; GS-441524 at 25, 50 mg/kg twice daily from 12 hpi",below the detection limit of the plaque assay
same,Body weight compared with ATV006 (50 mg/kg),MHV-A59 [3]; [11],lower than that of mice treated with ATV006
same,Survival,MHV-A59 [3]; [11],prevented MHV-infected mice from dying
